Bioassay records from PubChem.
This is a sample that favours compounds with a hit; in the whole collection about 4.1% have one here.
DNA FID counter: counter-screen for HCV NS3 helicase inhibitors: DNA intercalator displacement. DNA fluorescent intercalator displacement, fluorescence. inhibition, % at 7.9 µM. 290,000 compounds, 0.17% hits; in the data active means inhibition above about 37%;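 further: 0% = vehicle and 100% = reference compound; higher means more ethidium bromide displaced from hairpin DNA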
MEKK2 mut-MEK5: signal of MEK5 binding to mutant human MEKK2 PB1 domain. bead flow cytometry, Alexa488-MEK5 binding to MEKK2 mutant. percent response, % at 10 µM. 290,000 compounds, 0.35% hits; in the data active means percent response above about 24%, passing the limit was not always enough
NS3 helicase inh: inhibitors of Hepatitis C virus NS3 helicase; NS3 helicase DNA unwinding, Cy5 molecular beacon fluorescence; AID 1800; 290,000 compounds, 0.56% hits; inhibition, % at 10.9 µM;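 active means inhibition above the mean of all tested compounds plus 3 SD, set per campaign, cut at about 35% in these data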;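 further: 0% = DMSO wells and 100% = thioflavine S control wells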
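Assay system: hepatitis C virus NS3 helicase domain fragment enzyme. Also added: annealed dual-labelled DNA beacon duplex, ATP-started. Timing: 1 h reaction at 25 °C, ATP-initiated. Technique: Cy5 fluorescence at 0 and 60 min, beacon hairpin quenching. Evaluation: % inhibition of unwinding. Replication: one well per compound.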
MEKK2 WT-MEK5: raises or lowers MEK5 binding to wildtype human MEKK2 PB1 domain; Q9Y2U5; bead flow cytometry, Alexa488-MEK5 binding to MEKK2 WT; actives lie on both sides; binding response (% of control), % at 10 µM; 290,000 compounds, 1.1% hits; AID 1531; in the data active means binding response below about 67% or above about 130%
MEKK3 PB1 HTS: raises or lowers MEK5 binding to the human MEKK3 PB1 domain. Q99759. bead-based flow cytometry, Alexa488-MEK5 binding to MEKK3; actives lie on both sides; 0 = blocked by unlabeled MEK5, 100 = vehicle. binding response (% of control), % at 10 µM. 290,000 compounds, 1.4% hits. AID 1529;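 active means binding response more than 3 SD above or below the average of its plate-row segment, actives on both sides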;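 further: Alexa488 bead fluorescence after subtracting the streptavidin-only scavenger bead signal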
Target sequence (Q99759 whole entry, looked up, the tested form may be a part): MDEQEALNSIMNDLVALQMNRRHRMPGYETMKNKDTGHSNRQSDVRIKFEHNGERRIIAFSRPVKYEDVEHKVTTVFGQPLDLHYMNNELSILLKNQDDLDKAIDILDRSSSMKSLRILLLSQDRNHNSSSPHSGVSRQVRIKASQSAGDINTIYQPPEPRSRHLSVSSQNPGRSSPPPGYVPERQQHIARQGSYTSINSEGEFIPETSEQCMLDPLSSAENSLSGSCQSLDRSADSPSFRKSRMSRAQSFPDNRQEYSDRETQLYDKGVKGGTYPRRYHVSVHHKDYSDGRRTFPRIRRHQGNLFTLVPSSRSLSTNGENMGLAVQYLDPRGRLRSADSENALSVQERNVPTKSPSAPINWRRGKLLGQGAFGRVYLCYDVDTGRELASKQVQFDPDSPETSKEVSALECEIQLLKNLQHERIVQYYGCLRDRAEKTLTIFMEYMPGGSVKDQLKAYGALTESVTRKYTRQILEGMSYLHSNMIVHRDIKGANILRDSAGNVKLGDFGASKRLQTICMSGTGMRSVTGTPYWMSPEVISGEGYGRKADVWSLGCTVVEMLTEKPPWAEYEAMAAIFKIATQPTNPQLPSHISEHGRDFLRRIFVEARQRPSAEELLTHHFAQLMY
T cruzi inh: T. cruzi replication inhibition. T. cruzi beta-gal in NIH3T3, luminescence, 90 h. inhibition, % (concentration not given with the values). 300,000 compounds, 1.4% hits;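 active means mean inhibition across valid replicates above about 55%, limit read from the data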;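 further: signal also drops with host cell toxicity which is not excluded here; 0% = plate median of DMSO wells and 100% = zero luminescence signal; higher percent means less beta-gal luminescence so fewer parasites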
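System: mouse NIH/3T3 fibroblasts infected with β-gal-expressing T. cruzi Tulahuen C4 / Input: NIH/3T3 cells, 5,000 per well / Buffer or medium: Low-serum DMEM with 2% FBS / Probe or stimulus: 5000 reporter trypomastigotes per well / Schedule: ≥90 h infection period, 3 h prior cell attachment / Measured by: GalScreen luminescence, 60 min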
* marks the source's active call; other numbers are inactive results; nt = no result shown; [ ] = dose if it differs, or a comment.

SMILES | DNA FID counter | MEKK2 mut-MEK5 | NS3 helicase inh | MEKK2 WT-MEK5 | MEKK3 PB1 HTS | T cruzi inh
O=C(N/N=C/c1sc(N2CCOCC2)nc1-c1ccccc1)c1ccccc1Cl | -0.9 | 7.0 | 0.5 | 104.0 | 106.0 | 27.8
O=C1CC(Sc2nnnn2C2CCCCC2)C(=O)N1c1ccccc1 (configuration not stated) | -7.7 | 1.0 | 4.5 | 105.0 | 108.0 | 32.9
CCCCNC(=O)c1ccc(Cn2c(=S)[nH]c3c([nH]c4ccc(OC)cc43)c2=O)cc1 | -6.7 | 0.0 | 9.1 | 103.0 | 118.0 | -2.8
C=CCN(CC=C)C(=O)c1ccc(OC2CCN(S(=O)(=O)N(C)C)CC2)cc1 | -35.3 | -1.0 | -11.8 | 99.0 | 101.0 | 1.0
COc1ccccc1CNS(=O)(=O)c1ccc(Cl)s1 | -12.2 | 4.0 | 7.2 | 102.0 | 104.0 | -2.8
COc1ccc(Cl)cc1NC(=S)N1CCC(c2ccc(C)cc2)C1 (configuration not stated) | -8.5 | 4.0 | -9.9 | 103.0 | 106.0 | -5.4
CCOC(=O)N1CCC(N(CCN(C)C)C(=S)Nc2ccccc2OC)CC1 | -2.2 | -4.0 | -10.8 | 101.0 | 97.0 | -0.2
CC(C)n1c(Nc2ccccc2)nc2ccccc21 | 90.8* | -1.0 | -11.4 | 102.0 | 97.0 | -17.7
CN(CCCNC(=O)CCCOc1cc(=O)n(C)c2ccccc12)Cc1ccccc1 | 4.2 | 3.0 | 14.4 | 105.0 | 102.0 | 71.3*
CN(C)CCN(C(=O)c1cc(Cl)sc1Cl)c1nc2ccc(F)cc2s1 | 2.0 | 25.0 | 3.4 | 118.0 | 112.0 | 56.1*
CC(CC(=O)N(CCC1=CCCCC1)c1c(N)n(Cc2ccccc2)c(=O)[nH]c1=O)c1ccccc1 (configuration not stated) | nt | nt | nt | nt | nt | 5.9
CC1(C)C(=O)Nc2ccccc2N1C(=O)COC(=O)COc1ccc(C#N)cc1 | -31.7 | -4.0 | -1.8 | 97.0 | 99.0 | -2.5
O=C(O)c1cccc(NC(=O)c2ccc(CN3C(=O)c4ccccc4C3=O)cc2)c1 | -35.6 | 2.0 | 12.7 | 107.0 | 108.0 | -13.3
CN(C)c1ccc(C2SCCN2C(=O)c2ccc([N+](=O)[O-])cc2)cc1 (configuration not stated) | -1.3 | -3.0 | -3.5 | 106.0 | 101.0 | 57.9*
COc1ccccc1NS(=O)(=O)c1cccc(NC(=O)Nc2cccc(Cl)c2)c1 | 12.5 | 2.0 | -4.0 | 134.0 | 101.0 | 62.2*
COc1cccc2c1cc1c(=O)n(CC(=O)NCc3ccccn3)nc(C)n12 | -8.6 | 3.0 | 6.3 | 99.0 | 98.0 | 48.3
O=C(c1ccc(Cl)cc1)C1CCCN(Cc2cccn2-c2cccnc2)C1 (configuration not stated) | -1.9 | -10.0 | 4.0 | 105.0 | 104.0 | 58.1*
Cc1ccc(S(=O)(=O)Cn2nnnc2C(C(C)C)N2CCN(c3nc4ccccc4s3)CC2)cc1 (configuration not stated) | -8.7 | -5.0 | 1.8 | 98.0 | 93.0 | 56.1*
COc1ccc(C(=O)c2ccc(N3CCN(C(=O)c4ccc(F)cc4)CC3)c(F)c2)cc1Br | -7.6 | 11.0 | 9.7 | 101.0 | 105.0 | 61.3*
CN(CC(=O)c1c(N)n(C)c(=O)n(C)c1=O)c1ccccc1 | -1.4 | -1.0 | -13.6 | 103.0 | 114.0 | -9.9
